Reference: ChEMBL document CHEMBL5329156, “Discovery and development of novel substituted monohydrazides as potent antifungal agents” (RSC Med Chem, 2023)
The source made the active and inactive calls.

Tests used:
Aspergillus nidulans = experiment: Antifungal activity against Aspergillus nidulans ATCC 38163 assessed as fungal growth inhibition by double dilution method; type: functional
Cryptococcus neoformans = experiment: Antifungal activity against Cryptococcus neoformans ATCC MYA-895 assessed as fungal growth inhibition by double dilution method; type: functional
Summary of the method: (§1)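 Broth microdilution after CLSI M27-A3/M38-A2 with minor changes. Single colony grown overnight in YPD at 35 °C, 200 rpm. Compound final range 0.06-31.3 µg/mL; incubated 48 h at 35 °C.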

Aspergillus terreus = experiment: Antifungal activity against Aspergillus terreus ATCC MYA-3633 assessed as fungal growth inhibition by double dilution method; type: functional
[Candida] auris [1] = Antifungal activity against Candida auris AR Bank # 0384 assessed as fungal growth inhibition by double dilution method; type: functional; conditions: Candidozyma auris; summary of the method: as §1
HEK293 = experiment: Cytotoxicity against human HEK-293 cells assessed as reduction in cell viability at 31.3 microg/ml; type: toxicity, cell-based; conditions: dose 31.3 µg/ml
Summary of the method: (§2)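 Cells in DMEM with 10% FBS and 1% Pen/Strep, seeded at 10,000 cells/well and held overnight at 37 °C, 5% CO2. Compounds added at final 31.3-0.12 µg/mL (0.05% DMSO vehicle) for 24 h. Resazurin then added for 6 h; fluorescence read at ex 560/em 590. Triton X-100 1% as positive control; values normalized to vehicle. Run in quadruplicate.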

[Candida] auris [2] = Antifungal activity against Candida auris AR Bank # 381 assessed as fungal growth inhibition by double dilution method; type: functional; conditions: Candidozyma auris; summary of the method: as §1
Saccharomyces cerevisiae [3] = experiment: Antifungal activity against Saccharomyces cerevisiae AR Bank # 399 assessed as fungal growth inhibition by double dilution method; type: functional; summary of the method: as §1
[Candida] auris [4] = Antifungal activity against Candida auris AR Bank # 382 assessed as fungal growth inhibition by double dilution method; type: functional; conditions: Candidozyma auris; summary of the method: as §1
Candida duobushaemulonii [5] = experiment: Antifungal activity against Candida duobushaemulonii AR Bank # 391 assessed as fungal growth inhibition by double dilution method; type: functional; conditions: Candidozyma duobushaemuli; summary of the method: as §1
Candida albicans [6] = experiment: Antifungal activity against Candida albicans ATCC 64124 assessed as fungal growth inhibition by double dilution method; type: functional
Summary of the method: (§3)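 Broth microdilution after CLSI M27-A3/M38-A2 with minor modifications. A single colony was grown overnight in YPD at 35 °C with shaking at 200 rpm. Cells were mixed 1:1 with compound (final 0.06-31.3 µg/mL, from DMSO stocks) and incubated 48 h at 35 °C.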

Candida duobushaemulonii [7] = experiment: Antifungal activity against Candida duobushaemulonii AR Bank # 394 assessed as fungal growth inhibition by double dilution method; type: functional; conditions: Candidozyma duobushaemuli; summary of the method: as §1
Pichia kudriavzevii [8] = experiment: Antifungal activity against Pichia kudriavzevii ATCC 6258 assessed as fungal growth inhibition by double dilution method; type: functional; summary of the method: as §1
[Candida] auris [9] = Antifungal activity against Candida auris AR Bank # 388 assessed as fungal growth inhibition by double dilution method; type: functional; conditions: Candidozyma auris; summary of the method: as §1
[Candida] auris [10] = Antifungal activity against Candida auris AR Bank # 390 assessed as fungal growth inhibition by double dilution method; type: functional; conditions: Candidozyma auris; summary of the method: as §1
Saccharomyces cerevisiae [11] = experiment: Antifungal activity against Saccharomyces cerevisiae AR Bank # 400 assessed as fungal growth inhibition by double dilution method; type: functional; summary of the method: as §1
Aspergillus fumigatus [12] = experiment: Antifungal activity against Aspergillus fumigatus NRRL 6113 assessed as fungal growth inhibition by double dilution method; type: functional
[Candida] auris [13] = Antifungal activity against Candida auris AR Bank # 385 assessed as fungal growth inhibition by double dilution method; type: functional; conditions: Candidozyma auris; summary of the method: as §1
Candida albicans [14] = experiment: Antifungal activity against Candida albicans ATCC 10231 assessed as fungal growth inhibition by double dilution method; type: functional; summary of the method: as §1
[Candida] auris [15] = Antifungal activity against Candida auris AR Bank # 389 assessed as fungal growth inhibition by double dilution method; type: functional; conditions: Candidozyma auris; summary of the method: as §1
[Candida] haemuloni [16] = Antifungal activity against Candida haemulonii AR Bank # 393 assessed as fungal growth inhibition by double dilution method; type: functional; conditions: Candidozyma haemuli; summary of the method: as §1
Aspergillus fumigatus [17] = experiment: Antifungal activity against Aspergillus fumigatus NRRL 163 assessed as fungal growth inhibition by double dilution method; type: functional
[18] = Cytotoxicity against human HepG2 cells assessed as cell survival at 31.3 microg/ml relative to control; type: toxicity, cell-based; conditions: at 31.3 µg/mL, read-out: Activity; summary of the method: as §2
Candida albicans [19] = experiment: Antifungal activity against itraconazole/fluconazole resistant Candida albicans ATCC 90819 assessed as fungal growth inhibition by double dilution method; type: functional; summary of the method: as §3
Candida duobushaemulonii [20] = experiment: Antifungal activity against Candida duobushaemulonii AR Bank # 392 assessed as fungal growth inhibition by double dilution method; type: functional; conditions: Candidozyma duobushaemuli; summary of the method: as §1
Pichia kudriavzevii [21] = experiment: Antifungal activity against Pichia kudriavzevii AR Bank # 397 assessed as fungal growth inhibition by double dilution method; type: functional; summary of the method: as §1
Aspergillus fumigatus [22] = experiment: Antifungal activity against Aspergillus fumigatus NRRL 5109 assessed as fungal growth inhibition by double dilution method; type: functional
Aspergillus flavus = experiment: Antifungal activity against Aspergillus flavus ATCC MYA-3631 assessed as fungal growth inhibition by double dilution method; type: functional
Nakaseomyces glabratus [23] = experiment: Antifungal activity against Candida glabrata ATCC 2001 assessed as fungal growth inhibition by double dilution method; type: functional; summary of the method: as §1
Candida albicans [24] = experiment: Antifungal activity against itraconazole/fluconazole susceptible Candida albicans ATCC MYA-2310 assessed as fungal growth inhibition by double dilution method; type: functional; summary of the method: as §3
Candida albicans [25] = experiment: Antibiofilm activity against Candida albicans ATCC 10231 assessed as reduction in biofilm production at 1.96 to 3.9 microg/ml by biofilm formation assay; type: functional, organism-based; conditions: dose 1.96-3.9 µg/ml
Candida albicans [26] = experiment: Antifungal activity against itraconazole/fluconazole susceptible Candida albicans ATCC MYA-2876 assessed as fungal growth inhibition by double dilution method; type: functional; summary of the method: as §3
[Candida] haemuloni [27] = Antifungal activity against Candida haemulonii AR Bank # 395 assessed as fungal growth inhibition by double dilution method; type: functional; conditions: Candidozyma haemuli; summary of the method: as §1
Candida albicans [28] = experiment: Antifungal activity against itraconazole/fluconazole resistant Candida albicans ATCC MYA-1237 assessed as fungal growth inhibition by double dilution method; type: functional; summary of the method: as §3
Clavispora lusitaniae = experiment: Antifungal activity against Clavispora lusitaniae AR Bank # 398 assessed as fungal growth inhibition by double dilution method; type: functional; summary of the method: as §1
[Candida] auris [29] = Antifungal activity against Candida auris AR Bank # 387 assessed as fungal growth inhibition by double dilution method; type: functional; conditions: Candidozyma auris; summary of the method: as §1
[Candida] auris [30] = Antifungal activity against Candida auris AR Bank # 0390 assessed as fungal growth inhibition by double dilution method; type: functional; conditions: Candidozyma auris; summary of the method: as §1
[Candida] auris [31] = Antifungal activity against Candida auris AR Bank # 386 assessed as fungal growth inhibition by double dilution method; type: functional; conditions: Candidozyma auris; summary of the method: as §1
[Candida] auris [32] = Antifungal activity against Candida auris AR Bank # 383 assessed as fungal growth inhibition by double dilution method; type: functional; conditions: Candidozyma auris; summary of the method: as §1
[Candida] auris [33] = Antifungal activity against Candida auris AR Bank # 384 assessed as fungal growth inhibition by double dilution method; type: functional; conditions: Candidozyma auris; summary of the method: as §1
Candida albicans [34] = experiment: Antifungal activity against itraconazole/fluconazole resistant Candida albicans ATCC MYA-1003 assessed as fungal growth inhibition by double dilution method; type: functional; summary of the method: as §3
Nakaseomyces glabratus [35] = experiment: Antifungal activity against Candida glabrata ATCC 22019 assessed as fungal growth inhibition by double dilution method; type: functional; summary of the method: as §1
J774.A1 = experiment: Cytotoxicity against J774A.1 cells assessed as reduction in cell viability at 31.3 microg/ml; type: toxicity, cell-based; conditions: mouse, dose 31.3 µg/ml; summary of the method: as §2
Kodamaea ohmeri = experiment: Antifungal activity against Kodamaea ohmeri AR Bank # 396 assessed as fungal growth inhibition by double dilution method; type: functional; summary of the method: as §1

O=C(NNc1cc(F)cc(F)c1)c1ccccn1
0.98 µg/mL: MIC (Aspergillus terreus) | MIC ([Candida] auris [2]) | MIC (Candida albicans [6]) | MIC (Saccharomyces cerevisiae [11]) | MIC (Candida albicans [19]) | MIC (Candida albicans [24]) | MIC (Candida albicans [26]) | MIC ([Candida] auris [33])
inactive: Activity (Candida albicans [25])
1.95 µg/mL: MIC (Saccharomyces cerevisiae [3]) | MIC (Aspergillus flavus) | MIC (Candida albicans [28]) | MIC (Nakaseomyces glabratus [35])
0.24 µg/mL: MIC (Cryptococcus neoformans) | MIC ([Candida] auris [1]) | MIC (Candida duobushaemulonii [5]) | MIC (Candida duobushaemulonii [7]) | MIC (Pichia kudriavzevii [8]) | MIC ([Candida] auris [9]) | MIC ([Candida] auris [13]) | MIC ([Candida] auris [15]) | MIC ([Candida] haemuloni [27]) | MIC ([Candida] auris [29]) | MIC ([Candida] auris [32])
31.3 µg/mL: MIC (Aspergillus fumigatus [12])
0.12 µg/mL: MIC ([Candida] auris [4]) | MIC (Pichia kudriavzevii [21]) | MIC (Kodamaea ohmeri)
≤ 0.06 µg/mL: MIC (Candida albicans [14]) | MIC ([Candida] auris [31])
Non-Toxic: Activity (HEK293) | Activity (J774.A1)
> 31.3 µg/mL: MIC (Aspergillus fumigatus [17]) | MIC (Aspergillus fumigatus [22])
89%: viability at 31.3 microg/ml [18]
7.8 µg/mL: MIC (Nakaseomyces glabratus [23])
0.49 µg/mL: MIC (Aspergillus nidulans) | MIC ([Candida] auris [10]) | MIC ([Candida] haemuloni [16]) | MIC (Candida duobushaemulonii [20]) | MIC (Clavispora lusitaniae) | MIC ([Candida] auris [30]) | MIC (Candida albicans [34])
